Assay outcomes as filed in PubChem BioAssay.
A selection: hits, their analogues and other compounds. The true share with any hit is near 2.2%.
IEC-6 tox: cytotoxicity in IEC-6 intestinal epithelial cells, primary screen, cytotoxicity control for KLF5 inhibitor project, cell-based, luminescence | 290,000 tested, 0.78% active | IEC-6 cytotoxicity, luminescence viability | AID 1825, 2009 | inhibition, % at 5 µM; in the data active = inhibition above about 22%
MT stabilize HCS: microtubule stabilizers in HeLa cells, primary screen, imaging, high-content imaging; AID 2205, 2009; % tubulin-high responders, % at 10 µM; 200,000 tested, 0.83% active; HeLa tubulin immunostaining HCS, 24 h; share of cells brighter than vehicle mean+2SD;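 active = plate Z-score above 3 for both tubulin-high and condensed-nucleus cell shares, with cell loss under 80%, at 10 µM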;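 note: anti alpha tubulin signal scored within the nucleus-defined area of each cell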
b-catenin transl: modulators of beta-catenin nuclear translocation, primary screen, imaging, HeLa cells, immunofluorescence, high-content. nuclear translocation activity, % at 5 µM. 190,000 tested, 0.3% active. AID 1665, 2009;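 active = nuclear translocation activity above 50% at 5 µM, with a well cell count of 50 or more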;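 note: per-cell ratio of nuclear to cytoplasmic median beta-catenin stain intensity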
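Signal – beta-catenin immunofluorescence imaging with DAPI · Test system – human HeLa cell line · Dosing – 5 µM primary single dose, 0.1% DMSO, 0.02–20 µM confirmation series · Measure – % activation, nuclear-to-cytoplasmic median beta-catenin signal ratio per cell · Incubation – 24 h compound exposure at 37°C, 5% CO2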
APP transl inh: inhibitors of APP translation via 5'UTR reporter, primary screen, APP 5'UTR luciferase, SH-SY5Y cells | SH-SY5Y APP 5'UTR-luciferase reporter, luminescence | inhibition, % at 2 µM | 190,000 tested, 0.82% active;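 active = inhibition above a set limit, derived from the sample mean plus 3 SD, cut at about 45% in these data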
BaF3 tox: parental Ba/F3 cell viability inhibition, counter-screen for JAK2V617F inhibitor project, murine pro-B, CellTiter-Glo luminescence | CellTiter-Glo ATP luminescence | inhibition, % at 5.6 µM | 220,000 tested, 1.1% active;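 active = inhibition above a per-campaign cutoff, the mean inhibition of all tested compounds plus 3 SD, cut at about 27% in these data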
Ba/F3 V617F tox: reduced viability of JAK2V617F-dependent Ba/F3 cells, primary screen, JAK2V617F inhibitor project, cell-based, Ba/F3 EpoR-JAK2V617F, luminescence. 220,000 tested, 1.1% active. inhibition, % at 5.6 µM. ATP luminescence. AID 1446, 2008;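 active = inhibition above the campaign mean plus 3 SD over all tested compounds, cut at about 24% in these data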;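 note: cytokine-independent growth of Ba/F3 cells driven by EpoR plus mutant JAK2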
Large screens that a line does not name were inactive.

CCOc1ccc(C(CC(=O)O)NC(=O)Cc2ccc(Cl)cc2)cc1 (centres undefined)	none (no result: MT stabilize HCS, b-catenin transl, APP transl inh, BaF3 tox, Ba/F3 V617F tox)
COc1ccc(/C=N/NC(=O)c2ccc3ccccc3c2)cc1OS(=O)(=O)c1ccc(NC(C)=O)cc1	b-catenin transl 109, APP transl inh 72
CCC(C)N1CC(O)=C(c2nc3ccccc3[nH]2)C1=N (centres undefined)	BaF3 tox 90
CCOc1cc(S(=O)(=O)NCCCn2ccnc2)ccc1Cl	none (no result: MT stabilize HCS, b-catenin transl, APP transl inh, BaF3 tox, Ba/F3 V617F tox)
COc1ccc(S(=O)(=O)N2CCc3cc4c(cc3C2C)OCCCO4)cc1 (centres undefined)	none (no result: MT stabilize HCS, b-catenin transl, APP transl inh, BaF3 tox, Ba/F3 V617F tox)
O=C(Cc1cccc2ccccc12)N/N=C/c1ccc(Sc2cccc3cccnc23)o1	APP transl inh 54 (no result: b-catenin transl)
Cc1ccc2nc(N=C(N)N)nc(C)c2c1	BaF3 tox 42, Ba/F3 V617F tox 50
CCc1ccc(NC(=O)CSc2nc3nc(C)cc(C)n3n2)cc1	none (no result: MT stabilize HCS, b-catenin transl, APP transl inh, BaF3 tox, Ba/F3 V617F tox)
CC1(C)Cc2c(c(-c3ccccc3)nc(N3CCOCC3)c2C(N)=O)CO1	APP transl inh 66 (no result: b-catenin transl)
O=C(C[n+]1cccc(CNC(=O)c2ccc(OC(F)F)cc2)c1)c1ccccc1	none
O=C(CNc1cccc2ccccc12)N/N=C/c1ccc[nH]1	none (no result: MT stabilize HCS, APP transl inh)
COc1ccc(-c2nnc(SCC(=O)Nc3sc4c(c3C#N)CCCC4)n2-c2ccccc2)cc1	MT stabilize HCS 20
COc1cccc(/C=N/Nc2nc(Nc3ccccc3)nc(-n3nc(C)cc3C)n2)c1O	APP transl inh 79 (no result: b-catenin transl)
COc1cccc(/C=N/Nc2cc(-n3nc(C)cc3-c3ccccc3)ncn2)c1O	APP transl inh 71
Cc1cc(NC(=O)c2cc(-c3ccco3)on2)nn1Cc1ccc(Cl)cc1	MT stabilize HCS 18 (no result: b-catenin transl)
NC(=O)CSc1oc(-c2ccco2)nc1S(=O)(=O)c1ccc(F)cc1	none (no result: MT stabilize HCS, b-catenin transl, APP transl inh, BaF3 tox, Ba/F3 V617F tox)
N#Cc1c(-c2ccccc2)nc(SCC(=O)Nc2ccc(OC(F)(F)Cl)cc2)[nH]c1=O	none (no result: MT stabilize HCS, b-catenin transl, APP transl inh, BaF3 tox, Ba/F3 V617F tox)
CC1=NNC(=O)C1CC(=O)N/N=C/C(Br)=C/c1ccccc1 (centres undefined)	none (no result: MT stabilize HCS, APP transl inh)
C/C(CC(=O)Nc1ccccn1)=N\NC(=O)c1ccccc1	none
CCC1CCCCN1CC(=O)Nc1cc(C)nn1-c1nc(C)cc(C)n1 (centres undefined)	MT stabilize HCS 52.8
O=C(CCn1cnc(-c2ccccc2)c1-c1ccccc1)N/N=C/c1ccc(O)cc1	MT stabilize HCS 23.1
COc1ccc(C[C@H]2CN3C(=NC[C@H]3Cc3ccccc3)N2CCNC(=O)c2ccc(C)c(Br)c2)cc1	b-catenin transl 63.3 (no result: IEC-6 tox, MT stabilize HCS, APP transl inh, BaF3 tox, Ba/F3 V617F tox)
COC(=O)C1=C(C)NC2=C(C(=O)CCC2)C1c1ccsc1 (centres undefined)	none
COc1ccc(N(C)C(=O)c2cn(C)c(=O)c3cc(OC)c(OC)cc23)cc1	none (no result: MT stabilize HCS, b-catenin transl, APP transl inh, BaF3 tox, Ba/F3 V617F tox)
CC(=O)N1N=C(c2cccc([N+](=O)[O-])c2)OC1c1cccc(Br)c1 (centres undefined)	MT stabilize HCS 24.1, b-catenin transl 65.6
O=C(CSc1n[nH]c(-c2cccs2)n1)N1CCCc2ccccc21	none
CC(=O)NS(=O)(=O)c1ccc(NC(=O)CCC2CCCC2)cc1	APP transl inh 52.5 (no result: b-catenin transl)
CN(C)c1cc[n+](CC(=O)c2ccc(OC(F)F)cc2)cc1	BaF3 tox 47.1, Ba/F3 V617F tox 39.7 (no result: MT stabilize HCS, APP transl inh)
CC(=O)c1ccc(NC(=O)NNS(=O)(=O)c2ccc([N+](=O)[O-])cc2)cc1	none (no result: MT stabilize HCS, b-catenin transl, APP transl inh, BaF3 tox, Ba/F3 V617F tox)
CCN(CC)CCCNC(=O)c1cc(Nc2ccc(OC)cc2)nc2ccccc12	none (no result: MT stabilize HCS, b-catenin transl, APP transl inh, BaF3 tox, Ba/F3 V617F tox)
O=C1C(Nc2cccc(O)c2)=C(N2CCCCC2)C(=O)c2ccccc21	BaF3 tox 99, Ba/F3 V617F tox 87
CCOc1ccc2nc(N/C(N)=N/C(=S)Nc3cccc(C)c3)nc(C)c2c1	none
CCOC(=O)C1=C(C)NC2=C(C(=O)OC2)C1c1ccccc1 (centres undefined)	b-catenin transl 81
Cc1ccc(C)c(NC(=O)CCN2CCCCC2)c1	none (no result: MT stabilize HCS, b-catenin transl, APP transl inh, BaF3 tox, Ba/F3 V617F tox)
Cc1noc(C)c1COc1cccc(C(=O)Nc2ccc3c(c2)OCO3)c1	MT stabilize HCS 16.9
CCCc1nnc(NC(=O)CCC(=O)NCCc2ccc(OC)c(OC)c2)s1	APP transl inh 73
Cc1cc(C(=O)N/N=C/c2ccc([N+](=O)[O-])cc2)c2ccccc2n1	none (no result: MT stabilize HCS, APP transl inh)
Nc1cc(Cl)ccc1C(=O)OCC(=O)N1CCOCC1	none (no result: MT stabilize HCS, APP transl inh)
O=C(CCn1cnc(-c2ccccc2)c1-c1ccccc1)N/N=C/c1ccccc1O	none
Cc1ccoc1C(=O)Nc1ccc(CC(=O)O)cc1	APP transl inh 79
COc1cc(-c2nc(=S)[nH][nH]2)cc(OC)c1OC	none
Cc1ccc(C(=O)NCC(=O)OCC(=O)/C=C2\N(C)c3ccccc3C2(C)C)cc1C	none
COc1cccc(-c2nc(NCc3ccccc3)c3ccccc3n2)c1O	none (no result: MT stabilize HCS, b-catenin transl, APP transl inh, BaF3 tox, Ba/F3 V617F tox)
Cc1cc(Br)ccc1NC(=O)CNC(=O)Cn1ncc(Cl)c(Cl)c1=O	APP transl inh 96
c1cncc(CSc2ccc(-c3cccs3)nn2)c1	BaF3 tox 46.0
CCc1ccccc1NC(=O)CN(C)C(=O)Cn1ncc(Cl)c(Cl)c1=O	APP transl inh 97
Cc1ccc(/C=N/Nc2nncc(-c3ccccc3)n2)o1	none
Cc1cc(C)n(-c2nc(Nc3ccccc3)nc(-n3nc(C)cc3C)n2)n1	none
C/C(=N\NC(=S)Nc1ccc(F)cc1)c1ccc2c(c1)OCCO2	MT stabilize HCS 22 (no result: b-catenin transl)
CCn1c(CC(=O)Nc2ccccc2)nnc1SCC(=O)Nc1nnc(C)s1	none (no result: MT stabilize HCS, b-catenin transl, APP transl inh, BaF3 tox, Ba/F3 V617F tox)
O=C(Nc1ccc(C(F)(F)F)cc1)C1CCN(S(=O)(=O)c2ccc(N3CCCC3=O)cc2)CC1	none (no result: MT stabilize HCS, b-catenin transl, APP transl inh, BaF3 tox, Ba/F3 V617F tox)
CC(C)c1cc(C(=O)Nc2cc(Br)ccc2O)no1	BaF3 tox 29, Ba/F3 V617F tox 27
CCn1cc(CN2CCC(n3nccc3NC(=O)c3ccc(OC)cc3)CC2)cn1	none (no result: MT stabilize HCS, b-catenin transl, APP transl inh, BaF3 tox, Ba/F3 V617F tox)
CCOC(=O)Nc1sc2c(c1C#N)CCCC2	none (no result: b-catenin transl)
CCCc1nn(C(=O)c2ccccc2)c2c1C(=O)CC(C)(C)C2	none (no result: b-catenin transl)
CCCCOc1ccc(C(=O)NCc2ccccn2)cc1	APP transl inh 48
N#C/C(=C\c1ccc(Cl)c([N+](=O)[O-])c1)c1ccccn1	b-catenin transl 80
CCc1nn(-c2cc(Cl)ccc2OC)c2c1C(=O)CCC2	MT stabilize HCS 27
CCCCC(=O)N/N=C/c1ccc(Sc2cccc3cccnc23)o1	none
CC(C)Oc1ncnc2c1[nH]c1ccccc12	BaF3 tox 36.3 (no result: MT stabilize HCS, APP transl inh)
